Experimental data reported in PMC4027032 (Journal of the American Chemical Society, 2011).

Key:
[1] = λirr = 400 nm; cited from earlier work
human cathepsin L = human cathepsin L (Homo sapiens, UniProt P07711); test: Cathepsin L inhibition, fluorogenic substrate Z-Phe-Arg-AMC; assay type: biochemical; conditions: 1 alone; acetate buffer pH 5.5, cat L 20 nM, 1% DMSO
Outline: (§1)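 Human cathepsin K or L at 20 nM in 0.4 M acetate buffer (pH 5.5, 4 mM EDTA, 8 mM DTT, final 1% DMSO). Substrates at 100 μM were Z-Gly-Pro-Arg-AMC for K and Z-Phe-Arg-AMC for L. Reactions were run in the dark or after 10 min irradiation (250 W tungsten halogen lamp, >395 nm, H2O filter). IC50 came from a sigmoidal fit versus log[inhibitor], with 100% set by the no-inhibitor control.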

papain = target: T1, papain (Carica papaya, UniProt P00784); test: Papain inhibition, chromogenic substrate BAPNA; assay type: biochemical; conditions: inhibitor 1 alone; papain 650 nM, phosphate buffer pH 6.5, 11% DMSO
T1 sequence (P00784 134-345): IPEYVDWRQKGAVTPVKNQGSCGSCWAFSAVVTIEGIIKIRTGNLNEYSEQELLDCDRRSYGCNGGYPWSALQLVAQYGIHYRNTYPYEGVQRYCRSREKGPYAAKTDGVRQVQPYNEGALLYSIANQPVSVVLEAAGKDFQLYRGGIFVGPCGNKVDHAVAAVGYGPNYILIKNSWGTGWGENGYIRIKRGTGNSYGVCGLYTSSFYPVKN

[2] = target: human cathepsin B in hBMSC lysates (Homo sapiens, UniProt P07858); test: Cathepsin B activity in hBMSC lysates, Z-Arg-Arg-AMC; assay type: biochemical; conditions: 1 alone; hBMSC lysate
Outline: (§2)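 Cathepsin B activity was measured in DU145 or hBMSC cell lysates with fluorogenic Z-Arg-Arg-AMC at 100 μM, run in the dark or after the test compound was irradiated for 10 min with a 250 W tungsten halogen lamp (>395 nm, H2O filter). Activity was plotted against log[inhibitor] and fit to a sigmoidal curve to give IC50, with 100% set by the no-inhibitor control.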

human cathepsin K = target: T2, human cathepsin K (Homo sapiens, UniProt P43235); test: Cathepsin K inhibition, fluorogenic substrate Z-Gly-Pro-Arg-AMC; assay type: biochemical; conditions: 1 alone; acetate buffer pH 5.5, cat K 20 nM, 1% DMSO
T2 sequence (P43235 115-329): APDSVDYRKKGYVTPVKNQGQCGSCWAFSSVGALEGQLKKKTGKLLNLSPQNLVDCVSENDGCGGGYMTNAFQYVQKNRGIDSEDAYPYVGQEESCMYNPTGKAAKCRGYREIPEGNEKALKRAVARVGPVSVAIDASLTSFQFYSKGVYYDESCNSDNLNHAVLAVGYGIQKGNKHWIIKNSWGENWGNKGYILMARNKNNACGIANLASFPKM
Outline: as §1

human cathepsin B = human cathepsin B (Homo sapiens, UniProt P07858); test: Cathepsin B inhibition, fluorogenic substrate Z-Arg-Arg-AMC; assay type: biochemical; conditions: 1 alone; acetate buffer pH 6.0, cat B 8 nM, 1% DMSO
Outline: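 Human cathepsin B at 8 nM in 0.4 M acetate buffer (pH 6.0, 4 mM EDTA, 8 mM DTT, final 1% DMSO), with Z-Arg-Arg-AMC at 100 μM. Reactions were run in the dark or after 10 min irradiation of the test compound (250 W tungsten halogen lamp, >395 nm, H2O filter). IC50 came from a sigmoidal fit of activity versus log[inhibitor], with 100% set by the no-inhibitor control.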

[3] = target: human cathepsin B in DU145 lysates (Homo sapiens, UniProt P07858); test: Cathepsin B activity in DU145 cell lysates, Z-Arg-Arg-AMC; assay type: biochemical; conditions: 1 alone; DU145 lysate
Outline: as §2

Sequence of human cathepsin L (P07711 114-333): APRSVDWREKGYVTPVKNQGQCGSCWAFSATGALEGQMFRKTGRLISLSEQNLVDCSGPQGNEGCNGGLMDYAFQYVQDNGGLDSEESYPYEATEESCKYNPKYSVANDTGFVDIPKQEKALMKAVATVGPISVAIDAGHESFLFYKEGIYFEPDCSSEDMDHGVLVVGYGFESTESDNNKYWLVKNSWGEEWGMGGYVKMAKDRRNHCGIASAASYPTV

| Structure (SMILES) | overall photoaquation quantum yield ΦR→P [1] | IC50 (human cathepsin L) | IC50 (papain) | IC50 [2] | IC50 (human cathepsin K) | IC50 (human cathepsin B) | IC50 [3] |
| --- | --- | --- | --- | --- | --- | --- | --- |
| CC#N.CC#N.[Cl-].[Cl-].[Ru+2].c1ccc(-c2ccccn2)nc1.c1ccc(-c2ccccn2)nc1 [cis-[Ru(bpy)2(MeCN)2]Cl2] | 0.21 | – | – | – | – | – | – |
| CC(=O)N[C@@H](Cc1ccccc1)C(=O)NCC#N [compound 1, Ac-Phe-NHCH2CN, reference compound] | – | 72 µM | 0.638 µM | 183 µM | 12 µM | 133 µM | 182 µM |
